Active and inactive are the calls of the source. No cut-off for these calls is given here.
How the values were obtained:
[1] = target: Protein kinase C (PKC); test: Activation of PKC in human J-Lat 6.3 cells infected with latent HIV-1 assessed as reversal of HIV-1 latency by measuring increase of GFP-positive cells at 1 to 10000 nM incubated for 24 hrs by flow cytometry; type: cell-based
Procedure, shortened: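 J-Lat 10.6 or J-Lat 6.3 cells (5 × 10^5 cells/ml) incubated 24 h with graded drug concentrations; % GFP-positive cells determined by flow cytometry. Means ± S.D. of three independent experiments.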

[2] = Toxicity in human PBMC assessed as reduction in cell viability after 5 days by WST8 assay; type: cell-based; conditions: time 5 day
Procedure, shortened: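 PBMC from a healthy donor exposed to drug, with viability determined at day 5. CC50 is the concentration reducing viability by 50%.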

[3] = system: U1; test: Induction of apoptosis in human U1 cells at 1 uM after 48 hrs by PI/annexin-V staining based flow cytometry; type: functional
[4] = target: T1, Protein kinase C (PKC) (Homo sapiens) (UniProt O94806+P41743+P17252+P05129+Q05655+P05771+Q05513+Q02156+P24723+Q15139+Q04759); test: Synergistic activation of PKC in human J-Lat 10.6 cells infected with latent HIV-1 assessed as reversal of HIV-1 latency by measuring increase of GFP-positive cells at 400 nM in presence of 500 nM JQ1 incubated for 24 hrs by flow cytometry; type: cell-based; conditions: filed as activator
Procedure, shortened: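 J-Lat 10.6 cells at 5 × 10^5 cells/ml treated 24 h alone or with 500 nm JQ1. GFP-positive cells counted by flow cytometry. Fraction affected normalised to PMA response after subtracting the no-drug value. Synergy by Bliss independence (Δfaxy). Mean ± S.D. of three independent experiments.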

[5] = target: T1, Protein kinase C (PKC) (Homo sapiens); test: Activation of PKC in human ACH-2 cells infected with latent HIV-1 assessed as reversal of HIV-1 latency by measuring increase in p24 antigen level at 5 to 50 nM incubated for 48 hrs in presence of 100 nM GSK525762A by chemiluminescent enzyme immunoassay; type: cell-based; conditions: ACH-2 cell line, dose 5-50 nM
Procedure, shortened: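 ACH-2 cells treated 48 h with 5–50 nM of the test agent, alone or combined with 100 nM GSK525762A (BRD4 inhibitor). Supernatant p24 measured by chemiluminescent immunoassay. Synergy or antagonism scored with the Bliss independence model (Δfaxy >0 synergy, <0 antagonism). Three independent experiments, mean ± S.D.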

[6] = target: T1, Protein kinase C (PKC) (Homo sapiens); test: Synergistic activation of PKC in human U1 cells infected with latent HIV-1 assessed as reversal of HIV-1 latency by measuring increase in p24 antigen level at 25 nM incubated for 48 hrs in presence of 100 nM JQ1 by chemiluminescent enzyme immunoassay relative to compound alone; type: cell-based; conditions: filed as activator
Procedure, shortened: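 U1 cells at 5 × 10^5 cells/ml incubated 48 h with test agent alone or plus 100 nm JQ1. Supernatant p24 antigen quantified by automated immunoassay. Fold reactivation computed versus the same agent without JQ1. Mean ± S.D. of three independent experiments.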

[7] = target: T1, Protein kinase C (PKC) (Homo sapiens); test: Synergistic activation of PKC in CD4+ T-cells purified from HIV-infected patient assessed as increase in transcription of HIV mRNA at 5 uM incubated for 24 hrs by qRT-PCR method; type: cell-based; conditions: CD4+ T cell, filed as activator
Procedure, shortened: (§1)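 CD4+ T-cells purified from PBMC of patients on cART for at least 5 years with plasma viral load <20 copies/ml. Cells plated at 2.5 × 10^6 cells/ml and treated 24 h, alone or with 1 μm JQ1. Intracellular HIV RNA measured by qRT-PCR against a plasmid standard curve, normalised per ng input RNA, relative to untreated cells. Synergy assessed by Bliss independence model.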

[8] = target: T1, Protein kinase C (PKC) (Homo sapiens); test: Synergistic activation of PKC in CD4+ T-cells purified from HIV-infected patient assessed as increase in transcription of HIV mRNA at 5 uM incubated for 24 hrs in presence of 1 uM JQ1 by qRT-PCR method; type: cell-based; conditions: CD4+ T cell, filed as activator; procedure, shortened: as §1
[9] = system: ACH-2 cell line; test: Induction of apoptosis in human ACH-2 cells at 1 uM incubated for 48 hrs after pre-incubated for 2 hrs with 20 uM caspase inhibitor Q-VD-Oph by propidium iodide/annexin-V staining based flow cytometry; type: functional, cell-based
Procedure, shortened: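 ACH-2 or U1 cells pretreated 2 h with 20 µM pan-caspase inhibitor Q-VD-Oph, then exposed to 1 µM compound for 48 h. Annexin-V/PI staining by flow cytometry; apoptotic proportions compared with and without Q-VD-Oph. Mean ± S.D.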

[10] = target: T1, Protein kinase C (PKC) (Homo sapiens); test: Activation of PKC in CCL19-induced human CD4+ T-cells infected with latent HIV-1 assessed as reversal of HIV-1 latency by measuring increase in p24 antigen level at 1 uM incubated for 48 hrs by chemiluminescent enzyme immunoassay; type: cell-based; conditions: CD4+ T cell, filed as activator
[11] = system: CD4+ T cell; test: Induction of apoptosis in CCL19-induced human CD4+ T-cells infected with latent HIV-1 assessed as caspase-3 activation at 1 uM incubated for 48 hrs by FACS; type: functional, cell-based
Procedure, shortened: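 Latency model: healthy-donor CD4+ T-cells given 100 nM CCL19 for 2 days, infected with HIV-1 NL4-3, kept 5 days in IL-2. Stimulated 2 days with 1 µM drug or 100 nM PMA plus 2 µM ionomycin. Cells fixed and permeabilized, co-stained with anti-p24 and anti-active caspase-3 mAbs; active caspase-3 read by flow cytometry separately in p24+ and p24− cells. Two donors.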

[12] = Toxicity in human CD4+ T-cells assessed as increase in ratio of CD69+ cells incubated for 24 hrs by flow cytometry; type: cell-based; conditions: cd4+ t cell
Procedure, shortened: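 Primary CD4+ T-cells from healthy donors treated with drug for 24 h. Cells stained with anti-CD25 and anti-CD69 antibodies (plus CD3, CD4, HLA-DR) for 30 min on ice, then marker-positive proportions quantified by flow cytometry.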

[13] = Toxicity in human CD4+ T-cells assessed as elevation of supernatant cytokine concentrations of IL-2 incubated for 24 hrs by bead-based immunoassay; conditions: cd4+ t cell
Procedure, shortened: (§2)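 Purified CD4+ T-cells from healthy donors treated 24 h with 1 μm drug, 1 μm JQ1, or the combination. IL-2, IL-5, IL-6, IL-13, TNFα and IFN-γ in supernatants measured by flow-cytometry bead-based Th1/Th2 immunoassay. Run in duplicate.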

[14] = Toxicity in human CD4+ T-cells assessed as elevation of supernatant cytokine concentrations of IL-5 incubated for 24 hrs by bead-based immunoassay; conditions: cd4+ t cell; procedure, shortened: as §2
[15] = Toxicity in human CD4+ T-cells assessed as elevation of supernatant cytokine concentrations of IL-6 incubated for 24 hrs by bead-based immunoassay; conditions: cd4+ t cell; procedure, shortened: as §2
[16] = Toxicity in human CD4+ T-cells assessed as elevation of supernatant cytokine concentrations of TNFalpha incubated for 24 hrs in presence of JQ1 by bead-based immunoassay; conditions: cd4+ t cell; procedure, shortened: as §2
[17] = Toxicity in human CD4+ T-cells assessed as elevation of supernatant cytokine concentrations of IFNgamma incubated for 24 hrs in presence of JQ1 by bead-based immunoassay; conditions: cd4+ t cell; procedure, shortened: as §2
[18] = system: U1; test: Induction of apoptosis in human U1 cells assessed as caspase-3 activation at 1 uM incubated for 24 hrs by flow cytometry; type: functional
Procedure, shortened: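 Cells fixed in 1% paraformaldehyde, permeabilized, stained 30 min on ice with anti-active caspase-3 mAb, and analysed by flow cytometry. Three independent experiments.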

`CCCCCCCCCCc1ccc2c(c1)N(C)[C@@H](C(C)C)C(=O)N[C@H](CO)C2` showed an EC50 [1] of 6.3 µM, a CC50 at 120 h [2] of 39.9 µM and an Activity [3] of 30.4%. For the same compound, the Activity [4] was 73.1%, the Activity [5] was “inactive” and the fold change (FC) [6] was 22.9. For the same compound, the fold change (FC) [7] was 1.4, the fold change (FC) [8] was 13.4 and the Activity [9] was “inactive”. For the same compound, the Activity [10] was “Active”, the Activity [11] was “Active” and the Activity [12] was “Non-Toxic”. For the same compound, the Activity [13] was “Toxic”, the Activity [14] was “Toxic” and the Activity [15] was “Toxic”. The Activity [16] was “Non-Toxic”, the Activity [17] was “Non-Toxic” and the Activity [18] was 24.9%.

Reference: ChEMBL document CHEMBL5674882, “Benzolactam-related compounds promote apoptosis of HIV-infected human cells via protein kinase C-induced HIV latency reversal” (J Biol Chem, 2019)
